Data from ChEMBL document CHEMBL5260830, “Breakthroughs in neuroactive steroid drug discovery” (Bioorg Med Chem Lett, 2018).
≈ marks a conversion by molar mass, not a printed value.

Assays:
[1] = molecular target: GABA-A receptor; anion channel; test: Displacement of [35S]-TBPS from rat synaptosomes GABAA receptor incubated for 90 mins by liquid scintillation counting method; assay type: subcellular, Synaptosome
[2] = molecular target: Glutamate NMDA receptor; GRIN1/GRIN2B (Homo sapiens, UniProt Q05586+Q13224); test: Inhibition of GluN1/GluN2B NMDA receptor (unknown origin) expressed in HEK293 cells; assay type: cell-based
Chain of Glutamate NMDA receptor; GRIN1/GRIN2B (Q13224 whole entry, other chains not shown): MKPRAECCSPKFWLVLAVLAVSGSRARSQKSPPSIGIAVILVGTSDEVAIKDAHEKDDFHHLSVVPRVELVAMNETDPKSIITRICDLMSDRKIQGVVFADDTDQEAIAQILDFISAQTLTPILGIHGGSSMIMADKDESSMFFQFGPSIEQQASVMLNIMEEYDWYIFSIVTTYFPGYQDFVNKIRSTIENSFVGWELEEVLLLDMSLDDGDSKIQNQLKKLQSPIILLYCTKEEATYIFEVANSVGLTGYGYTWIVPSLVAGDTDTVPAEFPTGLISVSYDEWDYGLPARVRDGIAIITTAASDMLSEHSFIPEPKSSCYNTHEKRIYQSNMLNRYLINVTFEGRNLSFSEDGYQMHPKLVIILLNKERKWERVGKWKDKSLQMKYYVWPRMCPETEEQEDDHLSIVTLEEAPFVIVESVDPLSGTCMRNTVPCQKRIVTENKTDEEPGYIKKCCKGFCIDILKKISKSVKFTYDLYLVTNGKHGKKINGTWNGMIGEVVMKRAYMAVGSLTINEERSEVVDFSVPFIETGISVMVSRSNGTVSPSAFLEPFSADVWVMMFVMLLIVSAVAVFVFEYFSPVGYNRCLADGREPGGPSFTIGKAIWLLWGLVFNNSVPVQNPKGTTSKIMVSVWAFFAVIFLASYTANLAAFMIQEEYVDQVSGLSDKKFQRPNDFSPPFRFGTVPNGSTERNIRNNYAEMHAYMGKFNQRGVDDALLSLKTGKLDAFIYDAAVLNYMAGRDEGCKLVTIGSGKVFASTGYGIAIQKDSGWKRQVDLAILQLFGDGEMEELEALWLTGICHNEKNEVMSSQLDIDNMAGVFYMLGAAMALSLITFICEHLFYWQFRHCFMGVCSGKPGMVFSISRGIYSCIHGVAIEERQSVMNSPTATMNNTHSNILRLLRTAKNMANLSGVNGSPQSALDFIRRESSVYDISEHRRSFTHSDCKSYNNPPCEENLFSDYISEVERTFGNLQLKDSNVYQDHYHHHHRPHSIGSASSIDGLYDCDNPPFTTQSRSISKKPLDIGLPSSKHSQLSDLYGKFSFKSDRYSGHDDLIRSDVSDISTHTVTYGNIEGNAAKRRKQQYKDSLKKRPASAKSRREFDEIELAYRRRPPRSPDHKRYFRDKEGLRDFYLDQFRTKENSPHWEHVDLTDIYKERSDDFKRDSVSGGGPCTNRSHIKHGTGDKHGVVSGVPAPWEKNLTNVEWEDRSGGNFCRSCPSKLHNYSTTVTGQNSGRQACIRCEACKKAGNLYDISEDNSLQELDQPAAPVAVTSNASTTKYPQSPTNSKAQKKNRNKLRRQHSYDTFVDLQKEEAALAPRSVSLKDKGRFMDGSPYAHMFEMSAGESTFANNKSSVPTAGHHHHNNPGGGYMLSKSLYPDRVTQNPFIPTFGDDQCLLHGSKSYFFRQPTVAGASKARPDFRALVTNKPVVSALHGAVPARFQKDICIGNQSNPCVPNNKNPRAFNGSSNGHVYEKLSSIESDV
Outline: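 Potency measured in HEK293 cells transfected with rat GluN1 and GluN2B subunits.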

[3] = molecular target: GABA-A receptor; anion channel; test: Displacement of [35S]-TBPS GABAA receptor in Wistar rat brain membrane incubated for 60 mins by competitive binding assay; assay type: cell membranes
Mus musculus [4] = species on record: Mus musculus; test: Anticonvulsant activity in 6-Hz induced seizure mouse model assessed as protection against 6-Hz induced seizure; assay type: functional
Outline: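 Tonic currents recorded from voltage-clamped ([…]) dentate gyrus granule cells of wild-type female mice. Value is fold potentiation of the mean normalized tonic response to 1 µM GABA, from four to eight cells per steroid and concentration. Anticonvulsant ED50 determined in the mouse 6-Hz psychomotor seizure model.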

[5] = molecular target: GABA-A receptor; anion channel (Homo sapiens) (UniProt P14867+P47870+P18507+P28472+P48169+Q99928+Q9UN88+P34903+O00591+O14764+Q8N1C3+P18505+P78334+P47869+P31644+Q16445); test: Potentiation of NAS mediated GABA (unknown origin) tonic effect assessed as fold potentiation; assay type: protein-complex assay; details: filed as activator
[6] = Therapeutic index, ratio of AD50 for mouse to MED for anxiolytic activity in mouse assessed as increase in time spent in open arm by elevated plus maze test; assay type: toxicity; details: read-out: TI
Outline: (§1)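 Mice were dosed orally. Anxiolytic activity was tested in the elevated plus maze and reported as minimum effective dose. Anticonvulsant activity was tested against pentylenetetrazole-induced seizures and reported as ED50. Therapeutic indices were given for the anxiolytic and anticonvulsant read-outs against a preliminary mouse safety measure.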

[7] = Therapeutic index, ratio of AD50 for mouse to ED50 for anticonvulsant activity in PTZ induced mouse administered orally; assay type: toxicity; details: in vivo, route po, read-out: TI; outline: as §1
[8] = molecular target: T1, GABA-A receptor; alpha-1/beta-2/gamma-2 (Homo sapiens, UniProt P14867+P18507+P47870); test: Positive allosteric modulation of human GABAA alpha1beta2gamma2 receptor expressed in Xenopus laevis oocytes by two-microelectrode voltage-clamp assay; assay type: cell-based, Oocyte
T1 sequence (P14867 whole entry): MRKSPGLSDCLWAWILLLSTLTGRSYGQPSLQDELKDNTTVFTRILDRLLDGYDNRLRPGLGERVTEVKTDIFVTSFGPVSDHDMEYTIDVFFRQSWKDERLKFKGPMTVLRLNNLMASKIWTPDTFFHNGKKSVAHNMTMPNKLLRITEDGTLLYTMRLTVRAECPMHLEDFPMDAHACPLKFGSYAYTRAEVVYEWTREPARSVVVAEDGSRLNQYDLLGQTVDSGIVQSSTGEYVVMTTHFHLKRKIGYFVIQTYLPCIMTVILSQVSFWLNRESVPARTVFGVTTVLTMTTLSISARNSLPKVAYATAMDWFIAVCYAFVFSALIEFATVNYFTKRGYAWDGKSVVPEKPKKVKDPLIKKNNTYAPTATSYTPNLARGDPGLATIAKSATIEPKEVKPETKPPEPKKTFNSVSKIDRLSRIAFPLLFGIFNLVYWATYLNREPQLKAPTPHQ
T1 sequence (P47870 whole entry): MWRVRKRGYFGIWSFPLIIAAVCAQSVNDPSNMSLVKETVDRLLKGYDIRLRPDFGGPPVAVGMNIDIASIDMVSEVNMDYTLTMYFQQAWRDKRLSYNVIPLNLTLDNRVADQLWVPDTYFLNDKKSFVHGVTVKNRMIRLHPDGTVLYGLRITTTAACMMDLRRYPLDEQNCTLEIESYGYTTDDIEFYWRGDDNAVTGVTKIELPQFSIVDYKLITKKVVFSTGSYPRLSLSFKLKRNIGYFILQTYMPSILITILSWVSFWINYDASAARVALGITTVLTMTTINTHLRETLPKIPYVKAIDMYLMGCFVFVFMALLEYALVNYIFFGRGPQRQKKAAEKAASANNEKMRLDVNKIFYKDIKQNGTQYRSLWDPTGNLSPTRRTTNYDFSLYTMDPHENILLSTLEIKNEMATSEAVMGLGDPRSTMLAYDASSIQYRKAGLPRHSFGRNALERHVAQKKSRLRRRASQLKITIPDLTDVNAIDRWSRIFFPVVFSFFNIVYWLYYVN
T1 sequence (P18507 whole entry): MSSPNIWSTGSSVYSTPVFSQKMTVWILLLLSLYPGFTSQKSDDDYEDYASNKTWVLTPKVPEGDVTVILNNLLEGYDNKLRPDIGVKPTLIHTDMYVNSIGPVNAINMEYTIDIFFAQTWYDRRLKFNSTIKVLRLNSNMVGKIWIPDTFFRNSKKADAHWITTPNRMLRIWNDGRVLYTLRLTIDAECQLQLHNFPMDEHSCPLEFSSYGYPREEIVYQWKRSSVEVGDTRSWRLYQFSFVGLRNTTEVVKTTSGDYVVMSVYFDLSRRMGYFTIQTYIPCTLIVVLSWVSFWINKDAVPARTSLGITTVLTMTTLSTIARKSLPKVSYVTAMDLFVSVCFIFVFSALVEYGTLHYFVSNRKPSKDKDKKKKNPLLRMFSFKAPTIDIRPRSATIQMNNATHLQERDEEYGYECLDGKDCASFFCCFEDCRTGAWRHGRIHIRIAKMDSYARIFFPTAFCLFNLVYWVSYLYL
Outline: (§2)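 PAM activity measured as EC50 in Xenopus oocytes expressing α1β2γ2L or α2β1γ2L GABAA receptors.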

Mus musculus [9] = species on record: Mus musculus; test: Anxiolytic activity in mouse assessed as increase in time spent in open arm by elevated plus maze test; assay type: functional; details: read-out: MED; outline: as §1
Mus musculus [10] = test: Anticonvulsant activity in PTZ induced mouse administered orally; assay type: functional; details: route po; outline: as §1
[11] = Solubility of the compound in 45% HPbetaCD; assay type: physicochemical
[12] = molecular target: T2, Gamma-aminobutyric acid receptor subunit alpha-2/beta-1/gamma-2 (Homo sapiens, UniProt P18505+P18507+P47869); test: Positive allosteric modulation of human GABAA alpha2beta1gamma2 receptor expressed in Xenopus laevis oocytes by two-microelectrode voltage-clamp assay; assay type: cell-based, Oocyte; outline: as §2
T2 sequence (P18507 whole entry): T1 sequence (P18507 whole entry)
T2 sequence (P18505 whole entry): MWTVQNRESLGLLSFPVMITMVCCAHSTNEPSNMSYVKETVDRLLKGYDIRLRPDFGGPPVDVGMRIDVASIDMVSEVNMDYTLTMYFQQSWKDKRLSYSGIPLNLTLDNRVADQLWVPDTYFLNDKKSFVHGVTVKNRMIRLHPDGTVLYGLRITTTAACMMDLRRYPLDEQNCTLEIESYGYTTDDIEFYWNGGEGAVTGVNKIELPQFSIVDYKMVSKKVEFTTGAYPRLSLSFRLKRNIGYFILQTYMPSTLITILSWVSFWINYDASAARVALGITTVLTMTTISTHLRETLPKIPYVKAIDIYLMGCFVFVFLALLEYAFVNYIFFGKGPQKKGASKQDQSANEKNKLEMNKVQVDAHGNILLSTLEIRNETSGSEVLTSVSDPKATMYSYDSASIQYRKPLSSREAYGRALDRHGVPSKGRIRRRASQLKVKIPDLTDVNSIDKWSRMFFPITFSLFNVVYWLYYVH
T2 sequence (P47869 whole entry): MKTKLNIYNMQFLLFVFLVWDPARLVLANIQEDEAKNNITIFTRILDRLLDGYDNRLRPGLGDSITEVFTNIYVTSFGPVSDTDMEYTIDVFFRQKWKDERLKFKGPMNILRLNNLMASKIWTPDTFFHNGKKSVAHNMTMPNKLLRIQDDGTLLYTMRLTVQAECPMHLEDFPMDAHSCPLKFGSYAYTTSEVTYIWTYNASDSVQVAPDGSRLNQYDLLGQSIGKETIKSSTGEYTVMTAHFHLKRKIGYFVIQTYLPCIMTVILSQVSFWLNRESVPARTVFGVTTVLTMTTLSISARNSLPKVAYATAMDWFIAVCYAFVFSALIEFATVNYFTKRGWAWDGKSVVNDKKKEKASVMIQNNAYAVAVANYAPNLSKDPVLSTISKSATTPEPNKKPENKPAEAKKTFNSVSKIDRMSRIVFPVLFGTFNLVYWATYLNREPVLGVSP

[13] = Permeability coefficient across apical to basolateral side in human Caco-2 cells assessed as drug recovery at pH 7.4; assay type: ADME, cell-based; details: Caco-2, pH 7.4, read-out: Drug recovery
[14] = Permeability coefficient across apical to basolateral side in human Caco-2 cells at pH 7.4; assay type: ADME, cell-based; details: Caco-2, pH 7.4, read-out: permeability
Rattus norvegicus = test: Neuroprotective activity against transient middle cerebral artery occlusion induced cerebral infraction Sprague-Dawley rat model assessed as decrease in cerebral infraction volume at 12 mg/kg, ip and measured after 7 days by TTC staining based assay; assay type: functional; design: scale not given: the % may be the effect or the level left; details: time 7 day
[15] = Inhibition of NMDA current in Sprague-Dawley rat Cortical neuron; assay type: functional, cell-based; details: cortical neurone
[16] = Inhibition of NMDA induced calcium increase in Sprague-Dawley rat Cortical neuron; assay type: functional, cell-based, Cortical neurone

Work on `CC(=O)[C@H]1CC[C@H]2[C@@H]3CC[C@H]4C[C@H](O)C[C@H]5O[C@H](C[C@]12C)[C@@H]3[C@]45C` yielded an IC50 [1] of 93 nM.

For `C[C@@]12CCC[C@H]1[C@@H]1CC[C@@H]3C[C@H](NC(=O)O)CC[C@]3(C)[C@H]1CC2`, the IC50 [2] was 21700 nM.

For `COCC(=O)[C@H]1CC[C@H]2[C@@H]3CC[C@H]4C[C@@H]5O[C@@H]5C[C@]4(C)[C@H]3CC[C@]12C`, the IC50 [3] was 625 nM.

In the case of `CC(=O)[C@H]1CC[C@H]2[C@@H]3CC[C@H]4C[C@H](O)CC[C@]4(C)[C@H]3C(=O)C[C@]12C` [ALFAXALONE], the ED50 (Mus musculus [4]) is reported as 8.8 mg/kg and the fold change (FC) [5] is reported as 1.98.

In the case of `CC(=O)[C@H]1CC[C@H]2[C@@H]3CC[C@@H]4C[C@H](O)C[C@@H]5O[C@H](C[C@]12C)[C@@H]3[C@]45C`, the IC50 [1] is reported as 490 nM.

`C[C@]12CC[C@@H](O)C[C@@H]1CC[C@@H]1[C@@H]2CC[C@]2(C)[C@@H](C(=O)CO)CC[C@@H]12` gave an ED50 (Mus musculus [4]) of 5 mg/kg and a fold change (FC) [5] of 3.52.

In the case of `CC(=O)[C@H]1CC[C@H]2[C@@H]3CC[C@H]4C[C@@H](O)CC[C@]4(C)[C@H]3CC[C@]12C` [SEPRANOLONE], the ED50 (Mus musculus [4]) is reported as over 100 mg/kg and the fold change (FC) [5] is reported as 0.76.

With `CC(=O)[C@H]1CC[C@H]2[C@@H]3CC[C@H]4C[C@](C)(O)CC[C@]4(C)[C@H]3CC[C@]12C` [GANAXOLONE] the selectivity ratio [6] was 3.3, the selectivity ratio [7] was 3 and the EC50 [8] was 200 nM. The minimal effective dose (Mus musculus [9]) was 20 mg/kg, the ED50 (Mus musculus [10]) was 23 mg/kg and the solubility [11] was 20 mM (≈ 6650 µg/mL). It also gave an ED50 (Mus musculus [4]) of 1.5 mg/kg, a fold change (FC) [5] of 3.47 and an EC50 [12] of 100 nM.

`C[C@@]12CCC[C@H]1[C@@H]1CC[C@@H]3C[C@H](NC(=O)[C@@H](N)CCC(=O)O)CC[C@]3(C)[C@H]1CC2` gave an IC50 [2] of 1400 nM, a recovery [13] of under 50% and a Papp A→B [14] of 0.22 ×10⁻⁶ cm/s.

Molecule `CC(=O)[C@H]1CC[C@H]2[C@@H]3CCC4=C[C@H](O)C[C@@H]5O[C@H](C[C@]12C)[C@@H]3[C@]45C` has an IC50 [1] of 72 nM.

Molecule `CC(=O)[C@H]1CC[C@H]2[C@@H]3CC[C@@H]4C[C@H](OC(=O)[C@@H](N)CCC(=O)O)CC[C@]4(C)[C@H]3CC[C@]12C` has an IC50 [2] of 51700 nM.

`C[C@@]12CCC[C@H]1[C@@H]1CC[C@@H]3C[C@H](NC(=O)CC(=O)O)CC[C@]3(C)[C@H]1CC2` gave an IC50 [2] of 15400 nM.

`CC(=O)[C@H]1CC[C@H]2[C@@H]3CC[C@H]4C[C@H](O)CC[C@]4(C)[C@H]3CC[C@]12C` [BREXANOLONE] gave an ED50 (Mus musculus [4]) of 4.2 mg/kg, a fold change (FC) [5] of 4.36 and an IC50 [1] of 86 nM.

`CC(=O)[C@H]1CC[C@H]2[C@@H]3C[C@H]4OC[C@@]5(CC[C@@H](O)CC45)[C@H]3CC[C@]12C` (stereo not given in full) showed an IC50 [1] of 141 nM.

In the case of `CC(=O)[C@H]1CC[C@H]2[C@@H]3CC[C@@H]4C[C@H](O)CC[C@]4(C)[C@H]3CC[C@]12C` [ELTANOLONE], the ED50 (Mus musculus [4]) is reported as 7.7 mg/kg and the fold change (FC) [5] is reported as 2.24.

Work on `C=C(C)CC[C@@H](C)[C@H]1CC[C@H]2[C@@H]3C[C@@H](O)[C@@]4(O)C[C@H](O)CC[C@]4(CO)[C@H]3CC[C@]12C` yielded an Activity (Rattus norvegicus) of 30%, an IC50 [15] of 10300 nM and an IC50 ([16]; Rattus norvegicus, Sprague-Dawley, Cortical neurone) of 7800 nM. It also gave an IC50 ([16]; cortical neurone) of 10300 nM.

Molecule `COCCC(CO)(CCOC)C(=O)[C@H]1CC[C@H]2[C@@H]3CC[C@H]4C[C@@H]5O[C@@H]5C[C@]4(C)[C@H]3CC[C@]12C` has an IC50 [3] of 5000 nM.

With `C[C@@]12CCC[C@H]1[C@@H]1CC[C@@H]3C[C@H](NC(=O)[C@@H](N)CC(=O)O)CC[C@]3(C)[C@H]1CC2` the IC50 [2] was 1000 nM, the recovery [13] was under 50% and the Papp A→B [14] was 0.22 ×10⁻⁶ cm/s.

With `CC(=O)[C@H]1CC[C@H]2[C@@H]3CC[C@H]4C[C@@H]5O[C@@H]5C[C@]4(C)[C@H]3CC[C@]12C` the IC50 [3] was 255 nM.
